Compound activity (PubChem BioAssay)
SENP6 inh – SENP6 protease inhibitors, primary screen, biochemical, luminescence, uHTS; Sentrin-specific protease 6 (Homo sapiens), Q9GZR1; Recombinant SENP6 catalytic domain, aminoluciferin luminescence; inhibition, % at 10 µM; 330,000 tested, 1.8% active; AID 2599, 2010;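 active = inhibition above about 50% at the single tested dose, limit read from the data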;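 also: plate controls were DMSO wells with enzyme for no effect and DMSO wells lacking enzyme for full effect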
Target sequence (Q9GZR1 628-1112 limits assumed): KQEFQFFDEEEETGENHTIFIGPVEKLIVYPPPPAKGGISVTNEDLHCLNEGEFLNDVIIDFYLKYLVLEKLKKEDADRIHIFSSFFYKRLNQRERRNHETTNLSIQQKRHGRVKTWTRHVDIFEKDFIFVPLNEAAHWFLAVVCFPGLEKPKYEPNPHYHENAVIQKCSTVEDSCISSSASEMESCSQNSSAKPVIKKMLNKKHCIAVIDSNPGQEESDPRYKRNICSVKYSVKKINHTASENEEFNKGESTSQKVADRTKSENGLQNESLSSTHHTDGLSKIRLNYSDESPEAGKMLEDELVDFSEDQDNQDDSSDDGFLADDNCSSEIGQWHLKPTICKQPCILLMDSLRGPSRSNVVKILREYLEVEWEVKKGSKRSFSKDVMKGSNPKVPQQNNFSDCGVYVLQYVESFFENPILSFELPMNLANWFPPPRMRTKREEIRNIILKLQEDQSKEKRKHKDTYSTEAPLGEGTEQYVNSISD
SENP8 block-1 – human SENP8 protease inhibitors, primary screen, biochemical, fluorescence, Nedd8 protein substrate, uHTS. Sentrin-specific protease 8 (Homo sapiens), Q96LD8. recombinant SENP8. inhibition, % at 20 µM. 360,000 tested, 0.64% active. AID 602440, 2012; in the data active = inhibition mostly above about 40%, no sharp cut-off; inactive = mostly below about 27%
SENP1 inh – human SENP1 catalytic domain inhibitors, primary screen, biochemical, FRET, uHTS; Sentrin-specific protease 1 (Homo sapiens), Q9P0U3; recombinant SENP1 catalytic domain, CyPet-SUMO1-YPet FRET cleavage; inhibition, % at 10 µM; 360,000 tested, 0.21% active;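 active = inhibition at least 30% at 10 µM, raw YFP signal under a set limit, fluorescence ratio 0.5 to 1.5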;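 also: 0% = enzyme with DMSO and 100% = no enzyme wells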
Target sequence (Q9P0U3 419-644 limits assumed): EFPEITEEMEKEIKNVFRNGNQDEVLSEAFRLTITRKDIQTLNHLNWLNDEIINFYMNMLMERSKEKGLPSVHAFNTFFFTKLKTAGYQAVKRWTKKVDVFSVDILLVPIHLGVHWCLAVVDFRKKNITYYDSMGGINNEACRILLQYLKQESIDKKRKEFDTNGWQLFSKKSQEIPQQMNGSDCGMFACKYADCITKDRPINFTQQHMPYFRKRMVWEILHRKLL
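Assay system – human recombinant His6-tagged SENP1 catalytic domain enzyme · Input – SENP1 enzyme, 20 pM final · Buffer or medium – Tris pH 8 buffer plus EDTA, NaCl, BME, BSA, NP40, catalase · Schedule – 50 min reaction at room temperature · Technique – FRET read of cyan and yellow fluorescence · Control set – no-enzyme wells low, DMSO-plus-enzyme wells high control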
SENP8 block-2 – SENP8 protease inhibitors, primary screen, biochemical, luminescence; Sentrin-specific protease 8 (Homo sapiens), Q96LD8; purified SENP8, Z-RLRGG-aminoluciferin cleavage; inhibition, % at 10 µM; 330,000 tested, 1.2% active; AID 2540, 2010; in the data active = inhibition above about 50%
SENP7 block – SENP7 protease inhibitors, primary screen, biochemical, luminescence, uHTS; 330,000 tested, 1.5% active; recombinant SENP7, Z-RLRGG-aminoluciferin luminescence, 40 min; Sentrin-specific protease 7 (Homo sapiens), Q9BQF6; inhibition, % at 5 µM;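 active = inhibition above about 50% at the single test dose, limit read from the data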;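 also: plate controls were DMSO with enzyme for no effect and no enzyme buffer wells for full effect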
CendR NRP1 mod – modulators of CendR peptide binding to NRP-1, primary screen, biochemical, fluorescence polarization, uHTS; AID 602438, 2012; Neuropilin-1 (Homo sapiens), O14786; FAM-RPARPAR peptide binding to NRP-1; inhibition, % at 25 µM; 360,000 tested, 0.85% active;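 active = inhibition or corrected inhibition above about 18%, plus a signal ratio from 0.5 to 1.5, limit read from the data, passing the limit was not always enough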
SENP8 conf – SENP8 protease inhibitors, retest, confirmation, biochemical, luminescence, single concentration; 6,200 tested, 40% active; shares compounds with SENP7 block; AID 488912, 2010; inhibition, % at 12.5 µM; Recombinant SENP8, Z-RLRGG-aminoluciferin luminescence, 60 min;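 active = mean inhibition across replicates above about 50%, limit read from the data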
SENP6 confirm – SENP6 protease inhibitors, confirmation, biochemical, luminescence, single concentration; shares compounds with SENP7 block; recombinant SENP6, Z-RLRGG-aminoluciferin luminescence; inhibition, % at 12.5 µM; 6,200 tested, 58% active; AID 488915, 2010
SENP7 confirm – SENP7 protease inhibitors, retest, confirmation, biochemical, luminescence, single concentration | shares compounds with SENP7 block | recombinant SENP7, Z-RLRGG-aminoluciferin luminescence, 40 min | inhibition, % at 12.5 µM | 6,200 tested, 69% active | AID 488917, 2010
Casp3 SENP sel – caspase-3 protease inhibitors, confirmation, selectivity assay for SENP inhibitor project, biochemical, single concentration; purified caspase-3, Z-DEVD-aminoluciferin luminescence, 60 min; inhibition, % at 12.5 µM; 6,200 tested, 60% active; shares compounds with SENP7 block; AID 488918, 2010;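 active = mean inhibition above about 50%, limit read from the data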;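 also: plate controls were enzyme with DMSO for no effect and wells without caspase-3 for full effect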
Luc interf – interferes with luciferase luminescence in SENP counter-screen; Pre-incubated SENP8/Z-RLRGG-aminoluciferin, luciferase luminescence interference; AID 488919; inhibition, % at 12.5 µM; 6,200 tested, 39% active; shares compounds with SENP7 block;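 active = mean inhibition above about 50% when retested at one dose, limit read from the data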;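 also: plate controls were DMSO wells with completed reaction for no effect and substrate without enzyme for full effect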
* hit, by the source's call; i = inactive; x = no result shown. Shown are actives, neighbours in structure and some others; about 3.3% of the full set was active somewhere.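 The calls were made as follows, unless noted: active = mean inhibition above about 50% in the one-dose retest (limit read from the data); inactive = the rest.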

SMILES	SENP6 inh	SENP8 block-1	SENP1 inh	SENP8 block-2	SENP7 block	CendR NRP1 mod	SENP8 conf	SENP6 confirm	SENP7 confirm	Casp3 SENP sel	Luc interf
CC(=O)Nc1ccc2oc(-c3ccccc3Br)nc2c1	83.6*	-222.0	1.3	58.3*	58.7*	23.9	81.0*	76.3*	90.4*	67.7*	64.7*
Fc1ccc(/C=C/c2nnc(-c3cccs3)o2)cc1	61.2*	-408.7	-0.7	20.2	66.6*	-4.3	0.5	-0.1	15.2	27.4	12.1
O=C(CC1Nc2cccc3cccc(c23)NC1=O)Nc1ccc(F)cc1 (stereo unspecified)	87.2*	-67.5	-24.5	59.9*	42.8	-0.4	-13.2	-6.2	-10.1	1.9	-1.2
CC(=O)NC(c1cccc(F)c1)c1nc(-c2csc3ccccc23)cs1 (stereo unspecified)	x	14.9	4.1	x	x	-20.4	x	x	x	x	x
COc1cc(CN2C(=O)C(CCc3ccccc3)ON=C2c2cnccn2)cc(OC)c1 (stereo unspecified)	x	-0.5	3.8	x	x	-8.0	x	x	x	x	x
N#Cc1nnn2c1nc(N)c1c(Cl)cccc12	x	-399.2	-6.9	x	x	6.0	x	x	x	x	x
Oc1ccccc1C1NN=C(c2ccccc2)S1 (stereo unspecified)	86.2*	-252.6	-19.8	61.3*	95.2*	-8.1	39.4	79.1*	69.7*	64.6*	17.5
Cc1cc(C(=O)Nc2ccc(N3CCOCC3)c(Cl)c2)c(C)o1	76.8*	22.7	2.4	56.7*	57.5*	-7.8	71.2*	69.1*	87.8*	76.9*	74.5*
CC(C)C(=O)Nc1ccc2nn(-c3ccc(F)cc3)nc2c1	71.3*	-435.8	-68.3	53.1*	85.0*	-10.4	15.9	31.2	65.6*	26.1	8.5
CCc1noc(C)c1C(=O)NCCc1ccc(Cl)cc1	-8.5	7.1	1.1	-8.9	1.6	11.9	x	x	x	x	x
CCOc1ccc(-c2ccc(SCC)nn2)cc1	65.4*	0.1	0.8	79.7*	90.1*	-2.6	58.7*	68.3*	85.2*	74.3*	25.2
Nc1ccc(Cn2ccc3c4c(N)nc(N)nc4ccc32)cc1	x	-292.8	5.7	x	x	12.0	x	x	x	x	x
COc1ccc(CCC(=O)N2CCN(S(=O)(=O)c3cccc(C(F)(F)F)c3)CC2)cc1OC	-6.3	22.3	1.9	-8.9	-6.3	9.1	x	x	x	x	x
COc1cccc(N=Cc2c(O)c3ccccc3oc2=O)c1	62.3*	-311.3	-5.7	8.9	27.1	-15.0	17.7	22.3	75.9*	14.9	13.4
COc1ccc(S(=O)(=O)Nc2ccc3c(c2)C(=O)N([C@H](C)CO)C[C@H](C)[C@@H](CN(C)S(=O)(=O)c2cccs2)O3)cc1	-13.7	9.4	2.4	-13.8	-11.5	6.0	x	x	x	x	x
O=C(Nc1nc2ccc(F)cc2s1)C1=NN(c2ccccc2)C(=O)CC1	55.4*	-42.0	-2.6	25.6	11.1	-1.4	-13.3	0.8	20.0	1.0	-5.0
CC1(C)CC(=O)c2sc(NC(=O)c3ccccc3)nc2C1	39.7	x	x	55.3*	56.9*	x	60.0*	51.2*	65.1*	75.0*	64.3*
Cc1ccc(-c2nnc(-c3cccs3)o2)cc1	24.1	-339.2	1.3	68.2*	81.3*	-6.8	71.9*	87.4*	98.7*	85.5*	43.2
Cc1nc(-c2coc3cc(OCC(=O)O)ccc3c2=O)cs1	64.6*	-22.4	1.9	30.9	2.3	-7.8	56.7*	53.9*	86.2*	88.0*	63.3*
Cc1cccc(/C(N)=N/OC(=O)CCCc2ccccc2)c1	60.2*	7.5	-0.5	39.9	-0.2	8.2	49.5	52.4*	84.7*	67.8*	20.9
CC1(C(=O)NS(=O)(=O)c2cccs2)CCN1C(=O)CCc1ccc(Cl)cc1Cl (stereo unspecified)	x	22.1	3.2	x	x	-5.6	x	x	x	x	x
CC(C)NC(=O)C1(C)CN(S(C)(=O)=O)CC(=O)N1Cc1cccs1 (stereo unspecified)	x	15.3	-2.0	x	x	-12.8	x	x	x	x	x
CCc1ccc(C(O)c2ncc(-c3ccccc3OC)[nH]2)cc1 (stereo unspecified)	x	6.3	-0.1	x	x	-4.3	x	x	x	x	x
CCSc1ccc(-c2ccc(C)cc2)nn1	x	19.6	1.3	x	x	5.2	x	x	x	x	x
CC1=C(C(=O)N2CCCCCC2)CC(CC(=O)NCCc2ccccn2)C(=O)N1Cc1ccc(C(C)(C)C)cc1 (stereo unspecified)	x	11.3	0.3	x	x	-7.6	x	x	x	x	x
SMILES	SENP6 inh	SENP8 block-1	SENP1 inh	SENP8 block-2	SENP7 block	CendR NRP1 mod	SENP8 conf	SENP6 confirm	SENP7 confirm	Casp3 SENP sel	Luc interf
O=C(O)c1ccc(N=Nc2c(-c3ccccc3)[nH]oc2=O)cc1	32.6	22.0	1.9	59.2*	38.6	-2.0	-7.8	-5.8	19.2	6.8	0.8
Nc1ccccc1C#Cc1ccccc1	66.9*	-459.4	-3.3	56.9*	65.6*	7.8	49.0	75.5*	91.2*	59.2*	63.1*
COCCNc1nc(Nc2ccc(C#N)cc2)c2sccc2n1	x	i	1.4	x	x	2.7	x	x	x	x	x
CC(=O)Cc1nsc(NC(=O)c2oc(-c3ccccc3Cl)cc2C)n1	0.1	-179.1	0.0	3.9	5.2	-6.0	x	x	x	x	x
O=C(CC[C@H]1O[C@@H](n2ccc(=O)[nH]c2=O)[C@H](O)[C@@H]1O)N[C@H](Cc1ccccc1)C(=O)NCC1CCCCC1	x	10.2	0.8	x	x	-2.5	x	x	x	x	x
COC(=O)c1sc(NC(=O)c2ccncc2)nc1C	89.8*	8.9	2.2	86.3*	93.6*	13.6	80.3*	91.0*	100.5*	97.4*	48.6
Cc1ccccc1NCc1nc2ccccc2n1C	84.9*	2.4	2.4	78.3*	86.3*	3.1	82.9*	84.3*	97.9*	93.3*	56.3*
